Results on 18 compounds are retold here after ChEMBL document CHEMBL2401648, “3-Aryl-3-arylmethoxyazetidines. A new class of high affinity ligands for monoamine transporters” (Bioorg Med Chem Lett, 2013).

Molecules are shown by their SMILES.

Common to all, as to type: tissue-based
The species named for one test is Rattus norvegicus. Description: Selectivity ratio of Ki for DAT in Sprague-Dawley rat brain homogenate to Ki for SERT in Sprague-Dawley rat brain homogenate. The method in brief:
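Ratio of DAT Ki to SERT Ki. DAT Ki came from [3H]WIN 35,428 displacement and SERT Ki from [3H]citalopram displacement, both in rat brain tissue. Each Ki is the mean ± SEM of three experiments run in triplicate.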

Test [1] addresses Sodium-dependent serotonin transporter (Rattus norvegicus, UniProt P31652). Description: Displacement of [3H]Citalopram from SERT in Sprague-Dawley rat brain homogenate after 60 mins by scintillation counting analysis. The method, boiled down:
(§1)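 Competitive binding in rat brain tissue: [3H]citalopram displaced from SERT, [3H]WIN 35,428 displaced from DAT. Ki values are the mean ± SEM of three experiments run in triplicate. Compounds tested mainly as hydrochloride salts, some as oxalate salts.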
A general note: Displacement assays read how much labelled ligand stays bound in the presence of the test substance.

For test [2], the target named is Sodium-dependent dopamine transporter (Rattus norvegicus, UniProt P23977). Description: Displacement of [3H]WIN 35,428 from DAT in Sprague-Dawley rat brain homogenate preincubated for 5 mins prior to radioligand addition measured after 1 hr by scintillation counting analysis. The method in brief:
as §1

Sodium-dependent serotonin transporter, sequence (P31652 whole entry): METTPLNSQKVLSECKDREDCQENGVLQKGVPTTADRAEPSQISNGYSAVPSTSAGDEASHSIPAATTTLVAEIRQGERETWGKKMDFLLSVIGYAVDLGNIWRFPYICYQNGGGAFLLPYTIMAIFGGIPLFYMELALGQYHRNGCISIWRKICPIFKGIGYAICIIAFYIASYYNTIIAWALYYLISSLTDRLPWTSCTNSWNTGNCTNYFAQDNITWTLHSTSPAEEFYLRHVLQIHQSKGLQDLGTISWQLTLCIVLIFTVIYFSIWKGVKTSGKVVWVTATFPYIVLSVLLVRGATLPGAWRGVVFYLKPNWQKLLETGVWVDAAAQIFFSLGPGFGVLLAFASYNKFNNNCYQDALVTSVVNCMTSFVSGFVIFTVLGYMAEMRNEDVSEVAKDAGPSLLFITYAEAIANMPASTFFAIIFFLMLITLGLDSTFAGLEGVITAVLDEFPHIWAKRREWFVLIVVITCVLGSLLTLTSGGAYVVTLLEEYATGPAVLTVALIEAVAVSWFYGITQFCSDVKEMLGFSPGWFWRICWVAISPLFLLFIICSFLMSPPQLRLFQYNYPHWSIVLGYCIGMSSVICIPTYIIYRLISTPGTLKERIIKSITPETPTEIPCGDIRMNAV
Sodium-dependent dopamine transporter, sequence (P23977 whole entry): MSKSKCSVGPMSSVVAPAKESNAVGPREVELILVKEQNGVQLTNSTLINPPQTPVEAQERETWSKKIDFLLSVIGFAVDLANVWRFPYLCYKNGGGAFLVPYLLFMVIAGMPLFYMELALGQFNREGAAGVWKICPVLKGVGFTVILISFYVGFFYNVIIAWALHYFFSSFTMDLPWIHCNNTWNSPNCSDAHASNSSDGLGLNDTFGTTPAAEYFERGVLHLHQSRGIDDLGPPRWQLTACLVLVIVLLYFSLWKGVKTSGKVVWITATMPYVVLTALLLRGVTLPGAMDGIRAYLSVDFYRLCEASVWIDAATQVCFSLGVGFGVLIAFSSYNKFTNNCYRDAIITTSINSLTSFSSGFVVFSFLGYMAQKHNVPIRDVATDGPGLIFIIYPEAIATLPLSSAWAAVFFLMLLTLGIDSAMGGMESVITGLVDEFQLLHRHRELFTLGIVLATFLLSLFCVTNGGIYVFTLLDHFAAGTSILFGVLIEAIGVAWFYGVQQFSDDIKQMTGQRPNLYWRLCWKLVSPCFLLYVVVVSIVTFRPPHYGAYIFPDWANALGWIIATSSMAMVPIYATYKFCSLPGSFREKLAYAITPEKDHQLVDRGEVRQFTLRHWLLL

As to `CN1CC(OCc2ccc(Cl)cc2)(c2ccccc2)C1`, in the test listed under Rattus norvegicus, the Ratio Ki turned out to be 980. Further, the Ki in test [1] stood at 4 nM; in test [2] it was 3910 nM.
For the compound `Clc1ccc(C2(OCc3ccc(Cl)c(Cl)c3)CNC2)cc1`, the Ratio Ki in the test listed under Rattus norvegicus amounted to 470. For the same compound, the inhibition constant (Ki) in test [1] is 8.1 nM; in test [2] it was 3770 nM.
On the same counts, the results for `Clc1ccc(C2(OCc3ccccc3)CNC2)cc1Cl` are 6.3, 208 nM and 1300 nM.
Compound `CN1CC(OCc2ccc(Cl)c(Cl)c2)(c2ccccc2)C1` gave a Ki in test [1] of 1 nM.
For `CN1CC(OCc2ccc(Cl)cc2)(c2ccc(Cl)c(Cl)c2)C1`, in the test listed under Rattus norvegicus, the Ratio Ki was 630. Besides, the Ki in test [1] is 4.8 nM; in test [2], 2290 nM.
On the same counts, the results for `Clc1ccc(COC2(c3ccccc3)CNC2)cc1Cl` are 390, 7.3 nM and 2820 nM.
On the same counts, the results for `Clc1ccc(COC2(c3ccc(Cl)cc3)CNC2)cc1` are 1100, 3.5 nM and 3830 nM.
On the same counts, the results for `Clc1ccc(COC2(c3ccccc3)CNC2)cc1` are 1.4, 2590 nM and 3610 nM.
As for `CN1CC(OCc2ccc(Cl)cc2)(c2ccc(Cl)cc2)C1`, the Ratio Ki in the test filed under Rattus norvegicus was 490. Moreover, the Ki in test [1] was determined as 7.8 nM; in test [2], 2030 nM.
The corresponding values for `CN1CC(OCc2ccccc2)(c2ccccc2)C1` are 24, 73 nM and 1730 nM.
On the same counts, the results for `Clc1ccc(COC2(c3ccc(Cl)c(Cl)c3)CNC2)cc1` are 1000, 2.9 nM and 3020 nM.
Consider `c1ccc(COC2(c3ccccc3)CNC2)cc1`, for which the Ratio Ki in the test listed under Rattus norvegicus came out at 4. In addition, the values for the Ki in test [1] and in test [2] were 1230 nM and 4860 nM, respectively.
Consider `Clc1ccc(C2(OCc3ccccc3)CNC2)cc1`, for which, in the test listed under Rattus norvegicus, the Ratio Ki is 3.9. The figures for the Ki in test [1] and in test [2] were 825 nM and 3180 nM, respectively.
On the same counts, the results for `CN1CC(OCc2ccccc2)(c2ccc(Cl)cc2)C1` are 36, 39 nM and 1410 nM.
Take `Clc1ccc(COC2(c3ccc(Cl)c(Cl)c3)CNC2)cc1Cl`: the Ratio Ki in the test listed under Rattus norvegicus turned out to be 870. Further, the Ki in test [1] amounted to 4.2 nM; in test [2], 3670 nM.
Take `CN1CC(OCc2ccc(Cl)c(Cl)c2)(c2ccc(Cl)cc2)C1`: the Ratio Ki in the test listed under Rattus norvegicus was found to be 330. For the same compound, the inhibition constant (Ki) in test [1] is 3 nM; in test [2] it was 976 nM.
On the same counts, the results for `CN1CC(OCc2ccc(Cl)c(Cl)c2)(c2ccc(Cl)c(Cl)c2)C1` are 340, 1.3 nM and 436 nM.
The corresponding values for `CN1CC(OCc2ccccc2)(c2ccc(Cl)c(Cl)c2)C1` are 27, 23 nM and 620 nM.

A word on the Ki: it is a measure of affinity in units of concentration, obtained from inhibition or displacement. Low values mean higher affinity, high ones lower affinity.
